Values after ≈ are worked out from the molar mass of the structure shown.
Experiments:
[1] = tested on: Staphylococcus haemolyticus; assay: Antibacterial activity against Staphylococcus haemolyticus ATCC 29970 by broth dilution colorimetric assay; assay type: functional
Method in brief: (§1)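 Modified broth dilution colorimetric assay in 96-well plates, run against a plant- and human-pathogen panel. Both MIC and median inhibitory concentration (IC50) were determined. Streptomycin sulfate served as the positive control.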

[2] = Cytotoxicity against human Capan2 cells by MTT assay; assay type: functional, cell-based; conditions: Capan-2
Method in brief: (§2)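 Microculture tetrazolium (MTT) assay on a panel of human carcinoma cell lines: colon HCT-116, hepatocellular HepG2, gastric BGC-823, NSCLC NCI-H1650, ovarian A2780, melanoma A375, lung adenocarcinoma A549, breast MCF-7 and pancreatic Capan2. IC50 values are reported in μM.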

[3] = Antibacterial activity against Ralstonia solanacearum ATCC 11696 by broth dilution colorimetric assay; assay type: functional, Ralstonia solanacearum K60-1
Method in brief: (§3)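 Modified broth dilution colorimetric assay in 96-well plates, reporting both minimum inhibitory concentration (MIC) and median inhibitory concentration (IC50). Streptomycin sulfate served as positive control.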

[4] = Cytotoxicity against human A549 cells by MTT assay; assay type: functional, cell-based; method in brief: as §2
[5] = tested on: Pyricularia oryzae; assay: Antifungal activity against Magnaporthe oryzae assessed as inhibition of spore germination after 8 hrs by microscopic analysis; assay type: functional
Method in brief: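 Spores taken from 7-day-old M. oryzae cultures (2 × 10^6 spores per mL). Compound in 10% aqueous ethanol was mixed 1:1 with the spore suspension on a concave slide and kept in a dark moist chamber at 25 °C for 8 h. Germination was counted by microscope. Inhibition % = [(Gc − Gt)/Gc] × 100 against 10% ethanol control, with triplicates. IC50 was obtained by linear regression; carbendazim served as positive control.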

[6] = tested on: Agrobacterium tumefaciens; assay: Antibacterial activity against Agrobacterium tumefaciens ATCC 11158 by broth dilution colorimetric assay; assay type: functional; method in brief: as §1
[7] = tested on: Pseudomonas amygdali pv. lachrymans; assay: Antibacterial activity against Pseudomonas lachrymans ATCC 11921 by broth dilution colorimetric assay; assay type: functional; method in brief: as §1
[8] = tested on: Xanthomonas euvesicatoria; assay: Antibacterial activity against Xanthomonas vesicatoria ATCC 11633 by broth dilution colorimetric assay; assay type: functional; method in brief: as §1
[9] = tested on: Bacillus subtilis; assay: Antibacterial activity against Bacillus subtilis ATCC 11562 by broth dilution colorimetric assay; assay type: functional; method in brief: as §1
[10] = Cytotoxicity against human HCT116 cells by MTT assay; assay type: functional, cell-based; conditions: HCT-116; method in brief: as §2
[11] = Cytotoxicity against human A375 cells by MTT assay; assay type: functional, cell-based; conditions: A-375; method in brief: as §2
[12] = Cytotoxicity against human MCF7 cells by MTT assay; assay type: functional, cell-based; method in brief: as §2
[13] = Cytotoxicity against human A2780 cells by MTT assay; assay type: functional, cell-based; method in brief: as §2
[14] = Cytotoxicity against human NCI-H1650 cells by MTT assay; assay type: functional, cell-based; method in brief: as §2
[15] = Cytotoxicity against human HepG2 cells by MTT assay; assay type: functional, cell-based; method in brief: as §2
[16] = Cytotoxicity against human BGC823 cells by MTT assay; assay type: functional, cell-based; conditions: BGC-823; method in brief: as §2
[17] = tested on: Pseudomonas amygdali pv. lachrymans; assay: Antibacterial activity against Pseudomonas lachrymans ATCC 11921 after 24 hrs by MTT based broth dilution colorimetric assay; assay type: functional; conditions: ATCC 11921, 24 h; method in brief: as §3
[18] = tested on: Agrobacterium tumefaciens; assay: Antibacterial activity against Agrobacterium tumefaciens ATCC 11158 after 24 hrs by MTT based broth dilution colorimetric assay; assay type: functional; conditions: ATCC 11158, 24 h
[19] = tested on: Xanthomonas euvesicatoria; assay: Antibacterial activity against Xanthomonas vesicatoria ATCC 11633 after 24 hrs by MTT based broth dilution colorimetric assay; assay type: functional; conditions: ATCC 11633, 24 h; method in brief: as §3
[20] = tested on: Bacillus subtilis; assay: Antibacterial activity against Bacillus subtilis ATCC 11562 after 24 hrs by MTT based broth dilution colorimetric assay; assay type: functional; conditions: ATCC 11562, 24 h
[21] = Cytotoxicity against human HeLa cells; assay type: functional, cell-based
[22] = Cytotoxicity against human MDA-MB-231 cells; assay type: functional, cell-based
[23] = Cytotoxicity against human T47D cells; assay type: functional, cell-based
[24] = Cytotoxicity against human HuCCa1 cells; assay type: functional, cell-based; conditions: HuCC-A1
[25] = Cytotoxicity against human MRC5 cells; assay type: toxicity, cell-based
[26] = Cytotoxicity against human MOLT3 cells; assay type: functional, cell-based; conditions: MOLT-3
[27] = Cytotoxicity against human A549 cells; assay type: functional, cell-based
[28] = Cytotoxicity against human HepG2 cells; assay type: functional, cell-based

Row | Structure (SMILES) | MIC [1] [µg/mL] | IC50 [2] [µM] | MIC [3] [µg/mL] | IC50 [4] [µM] | IC50 [5] [µg/mL] | IC50 [6] [µg/mL] | MIC [6] [µg/mL] | IC50 [7] [µg/mL] | MIC [7] [µg/mL] | MIC [8] [µg/mL] | IC50 [9] [µg/mL] | MIC [9] [µg/mL] | IC50 [10] [µM] | IC50 [11] [µM] | IC50 [12] [µM] | IC50 [3] [µg/mL] | IC50 [13] [µM] | IC50 [14] [µM] | IC50 [15] [µM] | IC50 [16] [µM] | also measured
1 | COc1cc(O)c2c(=O)oc3c(c2c1)[C@@](C)(O)C[C@@H](OC)[C@@]31C[C@@H](O)C(=O)O1 | > 200 | > 50 | > 200 | > 50 | > 200 | 56.7 (≈ 145 µM) | 100 (≈ 255 µM) | 44.7 (≈ 114 µM) | 100 (≈ 255 µM) | > 200 | 45.5 (≈ 116 µM) | 75 (≈ 191 µM) | > 50 | > 50 | > 50 | – | – | – | – | – | –
2 | COC1=C[C@](C)(O)c2c(oc(=O)c3c(O)cc(OC)cc23)C1=O | > 200 | > 50 | > 200 | > 50 | 82.1 (≈ 258 µM) | – | > 200 | – | > 200 | > 200 | – | > 200 | > 50 | > 50 | > 50 | – | – | – | – | – | –
3 | COc1cc(O)c2c(=O)oc3c(c2c1)[C@@](C)(O)C[C@H](OC)[C@@]31C[C@@H](O)C(=O)O1 | > 200 | – | > 200 | – | – | – | > 200 | – | > 200 | > 200 | – | > 200 | – | – | – | – | – | – | – | – | –
4 | COc1cc(O)c2c(=O)oc3c(c2c1)[C@@](C)(O)C(Cl)=C(O)C3=O | 25 (≈ 73.8 µM) | > 50 | 50 (≈ 148 µM) | 25.5 | – | 47.3 (≈ 140 µM) | 100 (≈ 295 µM) | 4.3 (≈ 12.7 µM) | 25 (≈ 73.8 µM) | 100 (≈ 295 µM) | 44.6 (≈ 132 µM) | 100 (≈ 295 µM) | 37.3 | > 50 | > 50 | 36.5 (≈ 108 µM) | – | – | – | – | IC50 [1]: 7 µg/mL (≈ 20.7 µM); IC50 [8]: 52.5 µg/mL (≈ 155 µM)
5 | COc1cc(O)c2c(=O)oc3c(O)c(OC)c(Cl)c(C)c3c2c1 | 50 (≈ 148 µM) | – | 50 (≈ 148 µM) | – | > 200 | 15 (≈ 44.5 µM) | 50 (≈ 148 µM) | 16.4 (≈ 48.7 µM) | 50 (≈ 148 µM) | 50 (≈ 148 µM) | 22.4 (≈ 66.5 µM) | 50 (≈ 148 µM) | > 10 | – | – | 24.2 (≈ 71.9 µM) | > 10 | > 10 | > 10 | > 10 | IC50 [1]: 26.7 µg/mL (≈ 79.3 µM); IC50 [8]: 15.9 µg/mL (≈ 47.2 µM)
6 | COc1cc(O)c2c(=O)oc3cc(O)c(Cl)c(C)c3c2c1 | – | > 50 | – | > 50 | – | – | – | – | – | – | – | – | > 50 | > 50 | > 50 | – | – | – | – | – | IC50 [17]: 16.7 to 34.3 µg/mL (≈ 54.5 to 112 µM); IC50 [18]: 16.7 to 34.3 µg/mL (≈ 54.5 to 112 µM); IC50 [19]: 16.7 to 34.3 µg/mL (≈ 54.5 to 112 µM); IC50 [20]: 16.7 to 34.3 µg/mL (≈ 54.5 to 112 µM)
7 | Cc1c(Cl)c(O)cc2oc(=O)c3c(O)cc(O)cc3c12 | > 200 | – | 50 (≈ 171 µM) | – | 9.9 (≈ 33.8 µM) | 16.3 (≈ 55.7 µM) | 50 (≈ 171 µM) | – | > 200 | 75 (≈ 256 µM) | 18.6 (≈ 63.6 µM) | 50 (≈ 171 µM) | > 10 | – | – | 12.4 (≈ 42.4 µM) | > 10 | > 10 | > 10 | > 10 | IC50 [8]: 22.7 µg/mL (≈ 77.6 µM)
8 | COC1=C(N)[C@](C)(O)c2c(oc(=O)c3c(O)cc(OC)cc23)C1=O | > 200 | – | > 200 | – | – | – | > 200 | – | > 200 | > 200 | – | > 200 | – | – | – | – | – | – | – | – | –
9 | COc1cc(O)c2c(=O)oc3c(O)c(OC)cc(C)c3c2c1 | > 200 | – | > 200 | – | > 200 | – | > 200 | – | > 200 | > 200 | – | > 200 | > 10 | – | – | – | > 10 | > 10 | > 10 | > 10 | –
10 | COC1=C(Cl)[C@](C)(O)c2c(oc(=O)c3c(O)cc(OC)cc23)C1=O | > 200 | – | > 200 | – | 12 (≈ 34 µM) | – | > 200 | – | > 200 | > 200 | 21.6 (≈ 61.2 µM) | 50 (≈ 142 µM) | 4.2 | – | – | – | 3.6 | 3.2 | 5.9 | 7.8 | IC50 [21]: 1.1 to 12.6 µM; IC50 [22]: 1.1 to 12.6 µM; IC50 [23]: 1.1 to 12.6 µM; IC50 [24]: 1.1 to 12.6 µM; IC50 [25]: 1.1 to 12.6 µM; IC50 [26]: 1.1 to 12.6 µM; IC50 [27]: 1.1 to 12.6 µM; IC50 [28]: 1.1 to 12.6 µM
11 | COc1cc(O)c2c(=O)oc3cc(O)cc(C)c3c2c1 | – | > 50 | – | 70.4 | – | – | – | – | – | – | – | – | > 50 | > 50 | > 50 | – | – | – | – | – | IC50 [17]: 16.7 to 34.3 µg/mL (≈ 61.3 to 126 µM); IC50 [18]: 16.7 to 34.3 µg/mL (≈ 61.3 to 126 µM); IC50 [19]: 16.7 to 34.3 µg/mL (≈ 61.3 to 126 µM); IC50 [20]: 16.7 to 34.3 µg/mL (≈ 61.3 to 126 µM)
12 | Cc1cc(O)cc2oc(=O)c3c(O)cc(O)cc3c12 [ALTERNARIOL] | 50 (≈ 194 µM) | – | 25 (≈ 96.8 µM) | – | > 200 | 11.4 (≈ 44.1 µM) | 50 (≈ 194 µM) | 3.5 (≈ 13.6 µM) | 25 (≈ 96.8 µM) | 25 (≈ 96.8 µM) | 7 (≈ 27.1 µM) | 50 (≈ 194 µM) | > 10 | – | – | 5.5 (≈ 21.3 µM) | > 10 | > 10 | > 10 | > 10 | IC50 [1]: 7.9 µg/mL (≈ 30.6 µM); IC50 [8]: 4.9 µg/mL (≈ 19 µM)
13 | COC(=O)Nc1nc2ccccc2[nH]1 [CARBENDAZIM] | – | – | – | – | 6.9 (≈ 36.1 µM) | – | – | – | – | – | – | – | – | – | – | – | – | – | – | – | –
14 | CC(=O)O[C@H]1C(=O)[C@@]2(C)[C@H]([C@H](OC(=O)c3ccccc3)[C@]3(O)C[C@H](OC(=O)[C@H](O)[C@@H](NC(=O)c4ccccc4)c4ccccc4)C(C)=C1C3(C)C)[C@]1(OC(C)=O)CO[C@@H]1C[C@@H]2O [PACLITAXEL] | – | 0.017 | – | 0.023 | – | – | – | – | – | – | – | – | 0.0009 to 0.004 | 0.022 | 0.0006 | – | 0.038 | 0.068 | 0.012 | 0.0033 | –
15 | CN[C@@H]1[C@H](O[C@H]2[C@H](O[C@H]3[C@H](O)[C@@H](O)[C@H](N=C(N)N)[C@@H](O)[C@@H]3N=C(N)N)O[C@@H](C)[C@]2(O)C=O)O[C@@H](CO)[C@H](O)[C@H]1O.CN[C@@H]1[C@H](O[C@H]2[C@H](O[C@H]3[C@H](O)[C@@H](O)[C@H](N=C(N)N)[C@@H](O)[C@@H]3N=C(N)N)O[C@@H](C)[C@]2(O)C=O)O[C@@H](CO)[C@H](O)[C@H]1O.O=S(=O)(O)O.O=S(=O)(O)O.O=S(=O)(O)O [STREPTOMYCIN SULFATE] | 5 | – | 5 | – | – | 1.4 | 5 | 2.3 | 7.5 | 10 | 1.4 | 5 | – | – | – | 1.2 | – | – | – | – | IC50 [1]: 1.4 µg/mL; IC50 [8]: 2.6 µg/mL
